The nature of series [1]: melting temperature; fluorescence melt of hairpins on a sequencing array, two-state fit, raised by 9.35 °C to match UV melts. The note with it: sodium 0.088 M. Summed up: (§1)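 Folding enthalpy and melting temperature were estimated with bootstrapped two-state fits and combined across four replicates by inverse-variance weighting, with fitted temperatures raised by 9.35 °C to match UV melts. The data were Cy3 fluorescence of library hairpins, with annealed Cy3 and quencher oligos, on a sequenced MiSeq flow cell in 50 mM Na-HEPES pH 8.0, 25 mM NaCl, imaged in 2.5 °C steps up to 60 °C and normalised to pre-quench Cy3 and control constructs.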

Series [2] in a line: folding enthalpy; higher = less favourable; fluorescence melt of hairpins on a sequencing array, two-state fit. As to conditions: sodium 0.088 M. Summed up: as §1

The record followed here is the array DNA melting data of Ke et al. (doi:10.1101/2024.01.08.574731).

Consider GATCCGCTACCGGATC ((((((....)))))), for which the Tm in series [1] was determined as 56.8 °C. Also, the folding enthalpy in series [2] was -48 kcal/mol.

For GATCCGCTCCCGGATC ((((((....)))))), the Tm in series [1] was found to be 56.9 °C. Besides, the folding enthalpy in series [2] was -35.8 kcal/mol.

With GATCCGGAGTCGGATC ((((((....)))))), the Tm in series [1] came out at 55.7 °C. For the same sequence, in series [2], the folding enthalpy was -36.4 kcal/mol.

For the sequence GATCCGGATCCGGATC ((((((....)))))), the Tm in series [1] was determined as 61.3 °C. The folding enthalpy in series [2] is -51.4 kcal/mol.

For GATCCGGCAGCGGATC ((((((....)))))), the Tm in series [1] is 59.4 °C. The folding enthalpy in series [2] was -37.8 kcal/mol.

On to GATCCGGCATCGGATC ((((((....)))))), for which, in series [1], the Tm came out at 64.8 °C. Further, the folding enthalpy in series [2] is -45.5 kcal/mol.

As for GATCCGGCCACGGATC ((((((....)))))), the Tm in series [1] is 67.5 °C. Moreover, the folding enthalpy in series [2] is -41.6 kcal/mol.

With GATCCGGCCCGGATC ((((((...)))))), in series [1], the Tm was 58.9 °C. The folding enthalpy in series [2] is -30.7 kcal/mol.

Regarding GATCCGGCGCGGATC ((((((...)))))), the Tm in series [1] was determined as 59.3 °C. Further, the folding enthalpy in series [2] is -37.1 kcal/mol.

As to GATCCGGCGGCGGATC ((((((....)))))), the Tm in series [1] came to 58.7 °C. Besides, the folding enthalpy in series [2] is -41.5 kcal/mol.

As for GATCCGGCTCCGGATC ((((((....)))))), in series [1], the Tm came to 59.1 °C. In series [2], the folding enthalpy is -38.4 kcal/mol.

For GATCCGGCTCGGATC ((((((...)))))), in series [1], the Tm is 59.7 °C. For the same sequence, the folding enthalpy in series [2] is -39.6 kcal/mol.

With GATCCGGGGTCGGATC ((((((....)))))), the Tm in series [1] came out at 56.7 °C. The folding enthalpy in series [2] is -47.9 kcal/mol.

As to GATCCGGGTACGGATC ((((((....)))))), the Tm in series [1] turned out to be 67.9 °C. Besides, in series [2], the folding enthalpy was -36 kcal/mol.

On to GATCCGGGTCCGGATC ((((((....)))))), for which the Tm in series [1] stood at 62.5 °C. For the same sequence, the folding enthalpy in series [2] was -39.1 kcal/mol.

As for GATCCGGGTGCGGATC ((((((....)))))), the Tm in series [1] amounted to 63.2 °C. In addition, the folding enthalpy in series [2] is -41 kcal/mol.

As to GATCCGGGTTCGGATC ((((((....)))))), the Tm in series [1] is 58.5 °C. Further, the folding enthalpy in series [2] is -44.7 kcal/mol.

In the case of GATCCGTAATCGGATC ((((((....)))))), the Tm in series [1] is 57 °C. In series [2], the folding enthalpy was -34.4 kcal/mol.

Consider GATCCGTATGCGGATC ((((((....)))))), for which the Tm in series [1] amounted to 63.2 °C. In series [2], the folding enthalpy is -40.3 kcal/mol.

On to GATCCGTCAGCGGATC ((((((....)))))), for which the Tm in series [1] was 57.4 °C. Besides, the folding enthalpy in series [2] is -42.6 kcal/mol.

For GATCCGTCCGCGGATC ((((((....)))))), the Tm in series [1] came out at 61 °C. Further, in series [2], the folding enthalpy is -36.7 kcal/mol.

For the sequence GATCCGTCTCGGATC ((((((...)))))), the Tm in series [1] came out at 59.7 °C. In series [2], the folding enthalpy was -42.8 kcal/mol.

In the case of GATCCGTGGCGGATC ((((((...)))))), the Tm in series [1] is 56.3 °C. The folding enthalpy in series [2] was -41.5 kcal/mol.

As to GATCCGTTTCCGGATC ((((((....)))))), the Tm in series [1] is 58.9 °C. Moreover, the folding enthalpy in series [2] was -41.2 kcal/mol.

Turning to GATCCGTTTTCGGATC ((((((....)))))), the Tm in series [1] was determined as 61.8 °C. The folding enthalpy in series [2] was -42.2 kcal/mol.

Take GATCCTAAAAGGATC ((((((...)))))): the Tm in series [1] came out at 54.3 °C. The folding enthalpy in series [2] was -36.3 kcal/mol.

As for GATCCTAAGCAGGATC ((((((....)))))), in series [1], the Tm was 52.9 °C. For the same sequence, the folding enthalpy in series [2] is -29.9 kcal/mol.

Take GATCCTACCGAGGATC ((((((....)))))): in series [1], the Tm came to 51.2 °C. Moreover, the folding enthalpy in series [2] is -39.2 kcal/mol.

For GATCCTACTTAGGATC ((((((....)))))), in series [1], the Tm came out at 53.2 °C. For the same sequence, the folding enthalpy in series [2] was -37.3 kcal/mol.

As for GATCCTAGCGAGGATC ((((((....)))))), the Tm in series [1] is 52.8 °C. The folding enthalpy in series [2] is -32.9 kcal/mol.

Consider GATCCTAGGAGGATC ((((((...)))))), for which, in series [1], the Tm amounted to 54.1 °C. In series [2], the folding enthalpy was -35.3 kcal/mol.

For GATCCTAGTCAGGATC ((((((....)))))), in series [1], the Tm worked out at 51.6 °C. Besides, the folding enthalpy in series [2] was -45.9 kcal/mol.

As to GATCCTATAAAGGATC ((((((....)))))), the Tm in series [1] worked out at 51.8 °C. Further, the folding enthalpy in series [2] was -38.6 kcal/mol.

For GATCCTATAGAGGATC ((((((....)))))), in series [1], the Tm turned out to be 50.4 °C. In addition, the folding enthalpy in series [2] is -28.9 kcal/mol.

GATCCTATTGAGGATC ((((((....)))))): the Tm in series [1] came out at 51.4 °C. The folding enthalpy in series [2] was -40.9 kcal/mol.

For the sequence GATCCTCAAGAGGATC ((((((....)))))), the Tm in series [1] was determined as 53.4 °C. Further, in series [2], the folding enthalpy was -38 kcal/mol.

For the sequence GATCCTCCGCAGGATC ((((((....)))))), in series [1], the Tm amounted to 44.6 °C. In addition, in series [2], the folding enthalpy was -14.5 kcal/mol.

In the case of GATCCTCCTCAGGATC ((((((....)))))), in series [1], the Tm is 50.2 °C. In addition, in series [2], the folding enthalpy is -45.2 kcal/mol.
